# What was measured:
# [1] = target: T1, Aurora kinase A (Homo sapiens, UniProt O14965); experiment: Inhibition of AURA (unknown origin) by microfluidic mobility shift assay
# T1 sequence (O14965 whole entry): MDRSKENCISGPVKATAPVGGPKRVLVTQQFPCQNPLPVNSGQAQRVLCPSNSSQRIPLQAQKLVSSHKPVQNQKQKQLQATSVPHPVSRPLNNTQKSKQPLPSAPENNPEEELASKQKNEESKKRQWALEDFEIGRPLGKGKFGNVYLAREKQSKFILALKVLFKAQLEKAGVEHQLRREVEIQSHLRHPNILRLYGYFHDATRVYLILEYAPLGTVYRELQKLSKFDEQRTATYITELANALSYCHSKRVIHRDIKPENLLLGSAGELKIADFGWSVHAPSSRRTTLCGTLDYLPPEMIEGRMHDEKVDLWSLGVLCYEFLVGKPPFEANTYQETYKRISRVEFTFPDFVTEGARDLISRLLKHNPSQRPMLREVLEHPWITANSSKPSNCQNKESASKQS
# [2] = target: Protein kinase C beta type (Homo sapiens) (UniProt P05771); experiment: Inhibition of PKCbeta-2 (unknown origin) at 30 uM by microfluidic mobility shift assay relative to control
# Outline: (§1)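 Single-point screen at 30 µM test compound across a 24-kinase panel in a microfluidic assay format. ATP was set near each enzyme's Km,[ATP]. […] The pan-AGC inhibitor H-89 served as an internal control on every assay plate.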
# [3] = target: RAC-gamma serine/threonine-protein kinase (Homo sapiens) (UniProt Q9Y243); experiment: Inhibition of AKT3 (unknown origin) at 30 uM by microfluidic mobility shift assay relative to control; outline: as §1
# [4] = target: T2, Serine/threonine-protein kinase D1 (Homo sapiens) (UniProt Q15139); experiment: Inhibition of PKD1 (unknown origin) at 30 uM by microfluidic mobility shift assay relative to control
# T2 sequence (whole entry): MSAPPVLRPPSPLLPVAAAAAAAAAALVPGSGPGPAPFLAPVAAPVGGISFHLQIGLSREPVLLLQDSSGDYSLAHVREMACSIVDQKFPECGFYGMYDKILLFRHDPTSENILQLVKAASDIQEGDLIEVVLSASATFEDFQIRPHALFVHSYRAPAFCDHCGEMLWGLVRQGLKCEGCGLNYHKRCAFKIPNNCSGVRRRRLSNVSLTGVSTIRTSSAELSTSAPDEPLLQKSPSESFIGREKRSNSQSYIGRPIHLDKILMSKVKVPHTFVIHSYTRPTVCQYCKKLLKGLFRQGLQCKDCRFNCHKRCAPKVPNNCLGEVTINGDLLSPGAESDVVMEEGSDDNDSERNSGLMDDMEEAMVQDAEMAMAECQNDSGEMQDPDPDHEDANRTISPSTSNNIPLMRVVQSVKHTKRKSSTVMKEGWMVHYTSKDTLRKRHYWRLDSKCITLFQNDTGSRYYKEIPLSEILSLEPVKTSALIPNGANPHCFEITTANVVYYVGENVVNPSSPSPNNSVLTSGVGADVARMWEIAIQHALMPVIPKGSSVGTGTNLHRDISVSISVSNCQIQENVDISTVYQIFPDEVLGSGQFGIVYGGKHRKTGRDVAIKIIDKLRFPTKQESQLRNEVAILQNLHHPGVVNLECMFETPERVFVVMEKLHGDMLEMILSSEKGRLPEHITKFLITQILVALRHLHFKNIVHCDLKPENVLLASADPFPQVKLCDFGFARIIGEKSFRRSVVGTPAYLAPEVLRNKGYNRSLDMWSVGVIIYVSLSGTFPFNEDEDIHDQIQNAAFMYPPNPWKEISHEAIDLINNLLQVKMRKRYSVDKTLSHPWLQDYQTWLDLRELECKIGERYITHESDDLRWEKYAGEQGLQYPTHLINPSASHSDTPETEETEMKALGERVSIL
# Outline: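 Single-point screen against a 24-kinase panel in a commercial microfluidic assay format. Compounds were tested at 30 µM, with ATP at approximately the Km,[ATP] of each enzyme. H-89 was included on each assay plate as an internal control.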
# [5] = target: Insulin-like growth factor 1 receptor (Homo sapiens) (UniProt P08069); experiment: Inhibition of IGF1R (unknown origin) at 30 uM by microfluidic mobility shift assay relative to control; outline: as §1
# [6] = target: Fibroblast growth factor receptor 1 (Homo sapiens) (UniProt P11362); experiment: Inhibition of FGFR1 (unknown origin) at 30 uM by microfluidic mobility shift assay relative to control; outline: as §1
# [7] = target: T3, Serine/threonine-protein kinase 3 (Homo sapiens) (UniProt Q13188); experiment: Inhibition of MST2 (unknown origin) at 30 uM by microfluidic mobility shift assay relative to control; outline: as §1
# T3 sequence (whole entry): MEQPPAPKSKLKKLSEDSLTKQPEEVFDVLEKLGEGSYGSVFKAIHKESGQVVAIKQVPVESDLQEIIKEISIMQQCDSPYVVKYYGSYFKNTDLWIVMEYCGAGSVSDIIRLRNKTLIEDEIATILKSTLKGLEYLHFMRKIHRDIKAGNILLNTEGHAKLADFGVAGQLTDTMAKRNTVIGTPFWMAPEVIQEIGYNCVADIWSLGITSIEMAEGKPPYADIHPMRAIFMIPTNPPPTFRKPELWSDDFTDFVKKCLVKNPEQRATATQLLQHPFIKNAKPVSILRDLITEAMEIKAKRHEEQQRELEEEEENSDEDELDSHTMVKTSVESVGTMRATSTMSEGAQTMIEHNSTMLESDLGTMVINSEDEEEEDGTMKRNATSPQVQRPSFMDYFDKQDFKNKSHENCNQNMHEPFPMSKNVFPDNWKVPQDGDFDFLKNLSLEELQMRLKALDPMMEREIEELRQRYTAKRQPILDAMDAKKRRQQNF
# [8] = target: Fibroblast growth factor receptor 2 (Homo sapiens) (UniProt P21802); experiment: Inhibition of FGFR2 (unknown origin) at 30 uM by microfluidic mobility shift assay relative to control; outline: as §1
# Fibroblast growth factor receptor 2 (Homo sapiens), sequence (P21802 22-821 limits assumed): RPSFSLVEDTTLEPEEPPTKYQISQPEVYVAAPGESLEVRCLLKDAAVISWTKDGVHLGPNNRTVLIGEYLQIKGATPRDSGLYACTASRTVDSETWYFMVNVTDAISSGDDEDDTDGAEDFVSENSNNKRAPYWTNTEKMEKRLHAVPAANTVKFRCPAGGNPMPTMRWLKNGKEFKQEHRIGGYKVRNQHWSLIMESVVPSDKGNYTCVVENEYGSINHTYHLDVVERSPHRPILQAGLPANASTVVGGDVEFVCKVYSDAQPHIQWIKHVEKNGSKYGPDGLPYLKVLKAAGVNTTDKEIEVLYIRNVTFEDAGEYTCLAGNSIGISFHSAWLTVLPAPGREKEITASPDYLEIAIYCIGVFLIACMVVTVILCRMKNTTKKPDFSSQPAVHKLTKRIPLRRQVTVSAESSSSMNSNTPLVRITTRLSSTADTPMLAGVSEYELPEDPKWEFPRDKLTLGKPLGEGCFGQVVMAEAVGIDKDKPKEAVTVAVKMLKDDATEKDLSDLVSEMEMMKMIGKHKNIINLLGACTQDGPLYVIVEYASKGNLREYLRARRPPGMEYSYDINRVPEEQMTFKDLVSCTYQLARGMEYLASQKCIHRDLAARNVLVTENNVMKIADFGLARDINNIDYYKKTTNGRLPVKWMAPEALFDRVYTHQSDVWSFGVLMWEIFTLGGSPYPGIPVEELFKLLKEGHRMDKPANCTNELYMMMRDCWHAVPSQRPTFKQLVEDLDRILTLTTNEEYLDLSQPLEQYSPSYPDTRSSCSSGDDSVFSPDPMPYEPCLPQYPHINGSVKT
# Protein kinase C beta type (Homo sapiens), sequence (P05771 2-671 limits assumed): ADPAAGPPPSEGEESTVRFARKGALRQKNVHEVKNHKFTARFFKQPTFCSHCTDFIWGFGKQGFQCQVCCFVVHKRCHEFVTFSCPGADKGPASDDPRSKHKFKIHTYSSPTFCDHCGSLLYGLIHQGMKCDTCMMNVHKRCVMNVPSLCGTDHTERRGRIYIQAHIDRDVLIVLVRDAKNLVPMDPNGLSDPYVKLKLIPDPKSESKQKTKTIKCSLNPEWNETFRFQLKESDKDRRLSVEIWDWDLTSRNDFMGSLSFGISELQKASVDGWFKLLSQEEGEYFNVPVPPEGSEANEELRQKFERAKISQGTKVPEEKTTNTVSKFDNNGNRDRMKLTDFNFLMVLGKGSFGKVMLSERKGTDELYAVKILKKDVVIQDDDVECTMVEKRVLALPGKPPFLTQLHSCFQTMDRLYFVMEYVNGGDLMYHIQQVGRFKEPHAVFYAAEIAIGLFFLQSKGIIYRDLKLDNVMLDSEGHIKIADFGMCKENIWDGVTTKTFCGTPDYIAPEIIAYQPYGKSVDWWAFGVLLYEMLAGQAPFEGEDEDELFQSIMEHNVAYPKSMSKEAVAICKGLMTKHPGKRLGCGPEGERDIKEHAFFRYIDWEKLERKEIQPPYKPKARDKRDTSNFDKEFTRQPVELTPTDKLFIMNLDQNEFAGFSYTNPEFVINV
# Fibroblast growth factor receptor 1 (Homo sapiens), sequence (P11362 22-822 limits assumed): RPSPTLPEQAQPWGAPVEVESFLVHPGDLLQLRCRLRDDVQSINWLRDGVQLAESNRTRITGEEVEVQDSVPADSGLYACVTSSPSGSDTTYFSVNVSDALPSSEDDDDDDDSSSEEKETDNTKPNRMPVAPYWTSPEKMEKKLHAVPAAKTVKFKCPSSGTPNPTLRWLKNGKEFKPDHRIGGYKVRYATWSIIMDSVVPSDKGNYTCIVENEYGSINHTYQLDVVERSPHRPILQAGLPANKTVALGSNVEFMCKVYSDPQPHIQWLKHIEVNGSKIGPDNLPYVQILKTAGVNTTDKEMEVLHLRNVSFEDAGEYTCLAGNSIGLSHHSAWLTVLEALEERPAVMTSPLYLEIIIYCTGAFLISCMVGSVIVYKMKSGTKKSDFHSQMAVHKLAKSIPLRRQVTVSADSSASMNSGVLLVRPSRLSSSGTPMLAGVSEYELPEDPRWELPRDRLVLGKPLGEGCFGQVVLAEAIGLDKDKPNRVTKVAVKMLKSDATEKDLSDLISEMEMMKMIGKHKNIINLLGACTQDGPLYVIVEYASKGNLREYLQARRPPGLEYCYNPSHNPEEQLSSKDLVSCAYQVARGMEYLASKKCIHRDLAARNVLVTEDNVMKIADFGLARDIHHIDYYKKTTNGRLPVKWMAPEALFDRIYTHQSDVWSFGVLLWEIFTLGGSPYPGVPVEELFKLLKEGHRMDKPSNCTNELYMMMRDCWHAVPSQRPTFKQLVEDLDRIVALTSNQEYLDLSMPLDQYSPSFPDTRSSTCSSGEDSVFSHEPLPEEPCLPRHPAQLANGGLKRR
# Insulin-like growth factor 1 receptor (Homo sapiens), sequence (P08069 31-736 limits assumed): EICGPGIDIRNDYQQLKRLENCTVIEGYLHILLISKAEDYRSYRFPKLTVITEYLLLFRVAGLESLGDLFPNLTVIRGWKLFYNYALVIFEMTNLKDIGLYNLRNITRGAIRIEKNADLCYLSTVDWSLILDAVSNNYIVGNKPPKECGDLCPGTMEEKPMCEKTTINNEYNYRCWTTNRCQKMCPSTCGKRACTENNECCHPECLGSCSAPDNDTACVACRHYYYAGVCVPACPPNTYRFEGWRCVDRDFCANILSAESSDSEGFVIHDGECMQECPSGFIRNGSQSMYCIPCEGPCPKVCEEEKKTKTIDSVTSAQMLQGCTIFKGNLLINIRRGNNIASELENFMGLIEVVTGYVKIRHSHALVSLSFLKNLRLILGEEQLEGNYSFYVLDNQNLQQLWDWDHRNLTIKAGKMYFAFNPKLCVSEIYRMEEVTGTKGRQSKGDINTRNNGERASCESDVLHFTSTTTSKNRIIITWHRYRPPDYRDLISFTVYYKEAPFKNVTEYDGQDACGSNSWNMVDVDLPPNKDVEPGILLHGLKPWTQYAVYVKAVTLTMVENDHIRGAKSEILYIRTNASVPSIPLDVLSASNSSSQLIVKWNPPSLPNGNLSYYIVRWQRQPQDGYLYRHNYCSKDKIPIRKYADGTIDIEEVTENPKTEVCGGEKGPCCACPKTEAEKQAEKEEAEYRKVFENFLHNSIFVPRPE
# Insulin-like growth factor 1 receptor (Homo sapiens), sequence (P08069 741-1367 limits assumed): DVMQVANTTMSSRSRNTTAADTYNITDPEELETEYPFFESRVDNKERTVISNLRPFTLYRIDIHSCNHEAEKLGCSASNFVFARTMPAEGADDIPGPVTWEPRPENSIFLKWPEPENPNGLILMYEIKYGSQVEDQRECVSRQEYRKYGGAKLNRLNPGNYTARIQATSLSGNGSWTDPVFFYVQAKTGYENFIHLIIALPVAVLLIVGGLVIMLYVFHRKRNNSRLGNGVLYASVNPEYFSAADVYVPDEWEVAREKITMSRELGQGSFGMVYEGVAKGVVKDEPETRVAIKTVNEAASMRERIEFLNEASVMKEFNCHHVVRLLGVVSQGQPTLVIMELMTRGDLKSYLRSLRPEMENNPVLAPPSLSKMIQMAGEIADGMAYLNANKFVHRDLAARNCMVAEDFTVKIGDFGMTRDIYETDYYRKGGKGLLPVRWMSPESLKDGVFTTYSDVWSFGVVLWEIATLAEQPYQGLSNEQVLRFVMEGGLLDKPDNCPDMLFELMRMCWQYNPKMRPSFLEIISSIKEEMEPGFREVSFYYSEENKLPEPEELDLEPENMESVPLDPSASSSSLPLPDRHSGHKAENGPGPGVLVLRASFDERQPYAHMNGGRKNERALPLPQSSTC
# RAC-gamma serine/threonine-protein kinase (Homo sapiens), sequence (Q9Y243 whole entry): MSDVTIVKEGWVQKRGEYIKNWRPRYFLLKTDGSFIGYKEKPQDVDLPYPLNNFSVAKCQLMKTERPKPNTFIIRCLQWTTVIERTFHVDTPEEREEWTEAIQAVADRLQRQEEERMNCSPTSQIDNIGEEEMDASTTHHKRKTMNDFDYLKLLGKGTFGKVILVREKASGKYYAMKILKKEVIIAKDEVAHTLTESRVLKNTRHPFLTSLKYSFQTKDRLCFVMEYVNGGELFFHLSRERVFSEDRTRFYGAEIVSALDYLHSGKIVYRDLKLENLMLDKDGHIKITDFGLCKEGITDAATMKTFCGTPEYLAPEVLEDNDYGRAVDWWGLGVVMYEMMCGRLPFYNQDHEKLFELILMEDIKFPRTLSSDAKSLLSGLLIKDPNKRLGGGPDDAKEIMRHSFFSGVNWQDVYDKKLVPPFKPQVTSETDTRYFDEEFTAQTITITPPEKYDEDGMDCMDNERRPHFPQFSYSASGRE
inhibition [2] [%],inhibition [3] [%],inhibition [4] [%],inhibition [5] [%],inhibition [6] [%],inhibition [7] [%],inhibition [8] [%],SMILES,IC50 [1] [µM]
–,–,–,–,–,–,–,c1nc(N2CCC3(CCCCN3)CC2)c2nc[nH]c2n1,7.8
–,–,–,–,–,–,–,c1nc(N2CCC3(CCCNC3)CC2)c2nc[nH]c2n1,9.8
36,96,44,5,27,17,15,c1ccc(C2CCNC3(CCN(c4ncnc5[nH]cnc45)CC3)C2)cc1 (racemic),–
60,101,72,5,44,10,18,c1ccc(CC2CCNC3(CCN(c4ncnc5[nH]cnc45)CC3)C2)cc1 (racemic),–
–,–,–,–,–,–,–,O=C(O)C1CCC2(CCN(c3ncnc4[nH]cnc34)CC2)NC1 (racemic),6.1
13,69,12,5,42,18,20,c1ccc(CC2CCC3(CCN(c4ncnc5[nH]cnc45)CC3)NC2)cc1 (racemic),–
